Structures are written as SMILES.

Results on 38 compounds are retold here after ChEMBL document CHEMBL1130215, “7-alkylidenecephalosporin esters as inhibitors of human leukocyte elastase” (J Med Chem, 1997).

The target of this test is T1, Neutrophil elastase (Homo sapiens, UniProt P08246).
T1 sequence (P08246 whole entry): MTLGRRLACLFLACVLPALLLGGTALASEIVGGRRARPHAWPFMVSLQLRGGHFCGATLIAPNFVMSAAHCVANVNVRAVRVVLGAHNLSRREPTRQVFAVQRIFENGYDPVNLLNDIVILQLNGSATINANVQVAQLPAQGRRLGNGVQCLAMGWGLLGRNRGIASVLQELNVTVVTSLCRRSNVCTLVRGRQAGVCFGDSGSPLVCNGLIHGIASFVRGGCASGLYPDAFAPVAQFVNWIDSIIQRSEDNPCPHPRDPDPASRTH
Kind of test: Inhibition of human leukocyte elastase. The method in brief: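 Enzyme preincubated 4 min with inhibitor (DMSO stock, 1 mg/mL, diluted in DMSO when needed) in 0.1 M Tris-NaCl buffer pH 7.5 with NaN3. Aliquot then added to N-(methoxysuccinyl)-Ala-Ala-Pro-Val 4-nitroanilide substrate in buffer. Residual hydrolysis rate read at 410 nm for 2 min at 1 s intervals; IC50 taken from varied inhibitor volumes.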
Regarding `CC(=O)OCC1=C(C(=O)OC(c2ccccc2)c2ccccc2)N2C(=O)/C(=C/c3ccccn3)C2SC1` (stereo not drawn), the IC50 is > 10 µM.
As to `CC(=O)OCC1=C(C(=O)OC(c2ccccc2)c2ccccc2)N2C(=O)/C(=C\Br)C2SC1` (stereo not drawn), inhibition was half-maximal at 0.39 µM (IC50).
`CC(=O)OCC1=C(C(=O)OC(c2ccccc2)c2ccccc2)N2C(=O)/C(=C/c3ccccc3)C2S(=O)(=O)C1` (stereo not drawn) came in with an IC50 of 8.9 µM.
Take `CC(=O)OCC1=C(C(=O)OC(c2ccccc2)c2ccccc2)N2C(=O)C(=C=CC(C)(C)C)C2SC1` (stereo not drawn): the half-maximal inhibitory concentration (IC50) is > 10 µM.
For `CC(=O)OCC1=C(C(=O)OC(c2ccccc2)c2ccccc2)N2C(=O)/C(=C/C=O)C2SC1` (stereo not drawn), the concentration for half-maximal inhibition (IC50) came to 13.9 µM.
To `CO[C@H]1C(=O)N2C(C(=O)OC(c3ccccc3)c3ccccc3)=C(COC(C)=O)CSC12` (stereo partly drawn) belongs 5.35 µM.
On to `CON(C)C(=O)/C=C1/C(=O)N2C(C(=O)OC(c3ccccc3)c3ccccc3)=C(COC(C)=O)CS(=O)(=O)C12` (stereo not drawn), for which the IC50 is > 10 µM.
Then `CC(=O)OCC1=C(C(=O)OC(c2ccccc2)c2ccccc2)N2C(=O)C(=C(Br)Br)C2SC1` (stereo not drawn), with 0.26 µM; and `CC(=O)OCC1=C(C(=O)OC(c2ccccc2)c2ccccc2)N2C(=O)/C(=C/CO)C2SC1` (stereo not drawn), with > 10 µM.
Regarding `CC(=O)OCC1=C(C(=O)OC(c2ccccc2)c2ccccc2)N2C(=O)C(=O)C2SC1` (stereo not drawn), the IC50 is > 10 µM.
Then `CC(=O)OCC1=C(C(=O)OC(c2ccccc2)c2ccccc2)N2C(=O)/C(=C\c3ccccc3)C2S(=O)(=O)C1` (stereo not drawn), with 6 µM; and `CC(=O)OCC1=C(C(=O)OC(c2ccccc2)c2ccccc2)N2C(=O)C(=C=CC(C)(C)C)C2S(=O)(=O)C1` (stereo not drawn), with 10.5 µM; and `CC(=O)OCC1=C(C(=O)OC(c2ccccc2)c2ccccc2)N2C(=O)/C(=C\Br)C2S(=O)(=O)C1` (stereo not drawn), with 3.36 µM.
To `CC(=O)OCC1=C(C(=O)OC(c2ccccc2)c2ccccc2)N2C(=O)C(=C=CBr)C2SC1` (stereo not drawn) belongs 5.4 µM.
Then `CC(=O)OCC1=C(C(=O)OC(c2ccccc2)c2ccccc2)N2C(=O)/C(=C/C#N)C2S(=O)(=O)C1` (stereo not drawn), with 0.49 µM; and `CC(=O)OCC1=C(C(=O)OC(c2ccccc2)c2ccccc2)N2C(=O)C(=C(Cl)Cl)C2S(=O)(=O)C1` (stereo not drawn), with 2.56 µM.
The compound `CC(=O)OCC1=C(C(=O)OC(c2ccccc2)c2ccccc2)N2C(=O)C(=C(Cl)Cl)C2SC1` (stereo not drawn) had an IC50 of 6.41 µM.
In turn, `COC(=O)/C=C1/C(=O)N2C(C(=O)OC(c3ccccc3)c3ccccc3)=C(COC(C)=O)CSC12` (stereo not drawn) showed an IC50 of 2.6 µM.
To `CC(=O)OCC1=C(C(=O)OC(c2ccccc2)c2ccccc2)N2C(=O)CC2SC1` (stereo not drawn) belongs > 10 µM; to `CC(=O)/C=C1/C(=O)N2C(C(=O)OC(c3ccccc3)c3ccccc3)=C(COC(C)=O)CS(=O)(=O)C12` (stereo not drawn), > 10 µM; to `CC(=O)OCC1=C(C(=O)OC(c2ccccc2)c2ccccc2)N2C(=O)[C@@H](N)C2SC1` (stereo partly drawn), > 10 µM.
`[2H]C(=C=C1C(=O)N2C(C(=O)OC(c3ccccc3)c3ccccc3)=C(COC(C)=O)CS(=O)(=O)C12)C(C)(C)C` (stereo not drawn) returned an IC50 of 13.5 µM.
Then `COC(=O)/C(Br)=C1/C(=O)N2C(C(=O)OC(c3ccccc3)c3ccccc3)=C(COC(C)=O)CSC12` (stereo not drawn), with 0.21 µM.
Then `C=C=C1C(=O)N2C(C(=O)OC(c3ccccc3)c3ccccc3)=C(COC(C)=O)CSC12` (stereo not drawn), with 9 µM; and `CC(=O)OCC1=C(C(=O)OC(c2ccccc2)c2ccccc2)N2C(=O)/C(=C/c3ccccc3)C2SC1` (stereo not drawn), with > 10 µM; and `CO[C@H]1C(=O)N2C(C(=O)OC(c3ccccc3)c3ccccc3)=C(COC(C)=O)CS(=O)(=O)C12` (stereo partly drawn), with 0.28 µM.
Then `COC(=O)/C=C1/C(=O)N2C(C(=O)OC(c3ccccc3)c3ccccc3)=C(COC(C)=O)CS(=O)(=O)C12` (stereo not drawn), with 8.9 µM; and `CC(=O)OCC1=C(C(=O)OC(c2ccccc2)c2ccccc2)N2C(=O)/C(=C\c3ccccc3)C2SC1` (stereo not drawn), with > 10 µM.
For the compound `CC(=O)/C=C1/C(=O)N2C(C(=O)OC(c3ccccc3)c3ccccc3)=C(COC(C)=O)CSC12` (stereo not drawn), the midpoint of inhibition, the IC50, lay at 4.27 µM.
Then `CC(=O)OCC1=C(C(=O)OC(c2ccccc2)c2ccccc2)N2C(=O)[C@H](I)C2SC1` (stereo partly drawn), with 1.18 µM; and `CC(=O)OCC1=C(C(=O)OC(c2ccccc2)c2ccccc2)N2C(=O)/C(=C/C#N)C2SC1` (stereo not drawn), with > 10 µM.
For `CC(=O)OCC1=C(C(=O)OC(c2ccccc2)c2ccccc2)N2C(=O)C(Br)(Br)C2SC1` (stereo not drawn), the 50% inhibitory concentration (IC50) worked out at 1.39 µM.
To `CC(=O)OCC1=C(C(=O)OC(c2ccccc2)c2ccccc2)N2C(=O)/C(=C/C(=O)OC(C)(C)C)C2S(=O)(=O)C1` (stereo not drawn) belongs 7.1 µM.
`CC(=O)OCC1=C(C(=O)OC(c2ccccc2)c2ccccc2)N2C(=O)[C@H](Cl)C2SC1` (stereo partly drawn): the half-inhibitory concentration (IC50) worked out at 6 µM.
Take `CC(=O)OCC1=C(C(=O)OC(c2ccccc2)c2ccccc2)N2C(=O)/C(=C/C(=O)OC(C)(C)C)C2SC1` (stereo not drawn): the concentration for half-maximal inhibition (IC50) was > 10 µM.
To `CC(=O)OCC1=C(C(=O)OC(c2ccccc2)c2ccccc2)N2C(=O)/C(=C/c3ccccn3)C2S(=O)(=O)C1` (stereo not drawn) belongs > 10 µM; to `CC(=O)OCC1=C(C(=O)OC(c2ccccc2)c2ccccc2)N2C(=O)C(=C(Br)Br)C2S(=O)(=O)C1` (stereo not drawn), 2.07 µM; to `C=C=C1C(=O)N2C(C(=O)OC(c3ccccc3)c3ccccc3)=C(COC(C)=O)CS(=O)(=O)C12` (stereo not drawn), 6.1 µM.
